Measured values collected from several papers.
Matrix: plasma
Route: intravenous

Structure (SMILES) | host | dose | setting | Vd
CN1CCC(c2ccccc2CC(C)(C)Nc2nc(N3CCOCC3)nc(-n3c(C(F)F)nc4ccccc43)n2)CC1 | rat | 5 mg/kg | single dose | 23.7 L/kg
CCCC[C@@H]1NC(=O)[C@H](Cc2ccc(O)cc2)NC(=O)[C@@H]2CCCN2C(=O)[C@H](CC(=O)O)NC(=O)[C@H](C)NC(=O)[C@H](Cc2ccccc2)NC(=O)[C@@H]2CSCCC(=O)N3CN(CN(C3)C(=O)CCSC[C@@H](C(=O)N[C@@H](C)C(N)=O)NC1=O)C(=O)CCSC[C@H](NC(C)=O)C(=O)N[C@@H](CC(C)(C)C)C(=O)N1CCC[C@H]1C(=O)N[C@@H](CCC(=O)O)C(=O)N[C@H](CCCCNC(=O)CCc1cn(CCOCCOCCOCCOCCOCCOCCOCCOCCOCCOCCNC(=O)CCOCCN(CCOCCC(=O)NCCOCCOCCOCCOCCOCCOCCOCCOCCOCCOCCn3cc(CCC(=O)NCCCC[C@H]4NC(=O)[C@H](CCC(=O)O)NC(=O)[C@@H]5CCCN5C(=O)[C@H](CC(C)(C)C)NC(=O)[C@@H](NC(C)=O)CSCCC(=O)N5CN6CN(C5)C(=O)CCSC[C@H](NC(=O)[C@H](Cc5ccc(O)cc5)NC(=O)[C@@H]5CCCN5C4=O)C(=O)N[C@@H](Cc4ccccc4)C(=O)N[C@@H](C)C(=O)N[C@@H](CC(=O)O)C(=O)N4CCC[C@H]4C(=O)N[C@@H](Cc4ccc(O)cc4)C(=O)N[C@@H](CCCC)C(=O)N[C@H](C(=O)N[C@@H](C)C(N)=O)CSCCC6=O)nn3)CCOCCC(=O)NCCOCCOCCOCCOCCOCCOCCOCCOCCOCCOCCn3cc(CCC(=O)N[C@H]4CSCCC(=O)N5CN6CN(C5)C(=O)CCSC[C@H](NC(=O)[C@@H](CC(=O)O)NC(=O)[C@H](Cc5cccc7ccccc57)NC(=O)[C@@H]5CCCN5C4=O)C(=O)N[C@@H](CCSC)C(=O)N[C@@H](CCCCNC(=N)N)C(=O)N[C@@H](CC(=O)O)C(=O)N[C@@H](Cc4c[nH]c5ccccc45)C(=O)N[C@@H](CO)C(=O)N[C@@H]([C@@H](C)O)C(=O)N4CCC[C@H]4C(=O)N4C[C@H](O)C[C@H]4C(=O)N[C@@H](Cc4c[nH]c5ccccc45)C(=O)N[C@H](C(N)=O)CSCCC6=O)nn3)nn1)C(=O)N1CCC[C@H]1C(=O)N[C@@H](Cc1ccc(O)cc1)C(=O)N2 | rat | 2 mg/kg |  | 0.44 L/kg
CCc1cc(OC)c2nccc(N3CCc4c(cc(Cn5ccnc5)cc4-c4cn(C)nc4C(F)(F)F)C3=O)c2c1 | male Sprague-Dawley rat | 3 mg/kg |  | 3.1 L/kg
C[C@]12CC[C@H](n3ccnc3)CC1=CC[C@@H]1[C@@H]2CC[C@]2(C)C(n3cnc4ccccc43)=CC[C@@H]12 | Sprague-Dawley rat | 1 mg/kg |  | ~6 L/kg
Cc1noc(-c2cc3cc(-c4nc(C(=O)NCc5ccncc5)[nH]c4C)ccc3[nH]2)n1 | Sprague-Dawley rat | 1 mg/kg |  | 1.5 L/kg
CCCC[C@@H]1NC(=O)[C@H](Cc2ccc(O)cc2)NC(=O)[C@@H]2CCCN2C(=O)[C@H](CC(=O)O)NC(=O)[C@H](C)NC(=O)[C@H](Cc2ccccc2)NC(=O)[C@@H]2CSCCC(=O)N3CN(CN(C3)C(=O)CCSC[C@@H](C(=O)N[C@@H](C)C(N)=O)NC1=O)C(=O)CCSC[C@H](NC(C)=O)C(=O)N[C@@H](CC(C)(C)C)C(=O)N1CCC[C@H]1C(=O)N[C@@H](CCC(=O)O)C(=O)N[C@H](CCCCNC(=O)CCc1cn(CCOCCOCCOCCOCCOCCC(=O)N[C@H]3CSCCC(=O)N4CN5CN(C4)C(=O)CCSC[C@H](NC(=O)[C@@H](CC(=O)O)NC(=O)[C@H](Cc4cccc6ccccc46)NC(=O)[C@@H]4CCCN4C3=O)C(=O)N[C@@H](CCSC)C(=O)N[C@@H](CCCCNC(=N)N)C(=O)N[C@@H](CC(=O)O)C(=O)N[C@@H](Cc3c[nH]c4ccccc34)C(=O)N[C@@H](CO)C(=O)N[C@@H]([C@@H](C)O)C(=O)N3CCC[C@H]3C(=O)N3C[C@H](O)C[C@H]3C(=O)N[C@@H](Cc3c[nH]c4ccccc34)C(=O)N[C@H](C(N)=O)CSCCC5=O)nn1)C(=O)N1CCC[C@H]1C(=O)N[C@@H](Cc1ccc(O)cc1)C(=O)N2 | rat | 2 mg/kg |  | 1 L/kg
CN1CCC(COc2cnc(-c3cccc(Cn4nc(-c5cccc(C#N)c5)ccc4=O)c3)nc2)CC1 | male Sprague-Dawley rat | 1 mg/kg |  | 19 L/kg
C#Cc1cnc2nc(O)n(C(CC)CC)c2n1 | Sprague-Dawley rat | 1 mg/kg |  | 0.8 L/kg
COc1ccc2c(Cc3ccccc3F)c3n(c(=O)c2c1OC)CCc1cc2c(cc1-3)OCO2 | rat | 5 mg/kg |  | 0.32 L/kg
CCCCCCCCCCCCCCCc1ccc(CP(=O)(O)O)cc1 | male Sprague-Dawley rat | 5.8 mg/kg |  | 3.9 L/kg
O=C(c1cc(Cc2n[nH]c(=O)c3ccccc23)ccc1F)N1CCN(C(=O)C2CC2)CC1 | female Sprague-Dawley rat |  |  | 0.201 L
Oc1c(-n2ccnn2)cnn1-c1cc(N2CCOCC2)ncn1 | male rat | 5 mg/kg |  | 0.62 L/kg
COc1cc(F)ccc1-c1ncnc(Nc2cccc(CS(N)(=O)=O)c2)n1 | male Wistar rat |  |  | 1.4 L/kg
